According to paper PMC2911241 (Letters in drug design & discovery, 2010):

Tests used:
[1] = system: human chronic myelogenous K562 leukemia cells; experiment: Cell proliferation analysis, K562 cells; type: cell-based; conditions: for IC50: Homo sapiens, K562, 24 h, read-out: IC50 K562
In short: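 K562 cells grown in RPMI 1640 with 10% FCS, 2 mM L-glutamine, […] and penicillin/streptomycin at 37°C, 5% CO2. DMSO stocks (1 mg/mL) diluted in medium. Cells (1×10^4/well) exposed to increasing concentrations for 24 h at 37°C, then counted electronically. IC50 is 50% growth inhibition vs untreated controls. Duplicate cultures per concentration, repeated experiments, mean ± SE.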

[2] = system: murine lymphocytic L1210 leukemia cells; experiment: Cell proliferation analysis, L1210 cells; type: cell-based; conditions: for IC50: Mus musculus, L1210, 24 h, read-out: IC50 L1210
In short: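 Murine L1210 cells maintained at 1×10^6 cells/mL in RPMI 1640 with 10% FCS, 2 mM L-glutamine, […] and penicillin/streptomycin (37 °C, 5% CO2). DMSO stocks (1 mg/mL) diluted in medium. 1×10^4 cells/well exposed to increasing concentrations for 24 h at 37 °C; cell number/mL counted on a Coulter counter. IC50 relative to untreated controls, duplicate cultures per concentration, mean ± SE of ≥3 independent experiments.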

Structure (SMILES)	IC50 [1]	other results
COc1cc(C(=O)c2sc3c(C)cccc3c2NC(C)=O)cc(OC)c1OC [Compound 3y, N-[7-Methyl-2-(3,4,5-trimethoxybenzoyl)-1-benzothien-3-yl]acetamide]	32 nM	
COc1cc(C(=O)c2oc3ccccc3c2NC(=O)CI)cc(OC)c1OC [Compound 3d, 2-Iodo-N-[2-(3,4,5-trimethoxybenzoyl)-1-benzofuran-3-yl]acetamide]	2210 ± 90 nM	fold more potent than the bromine 3c ([1]; antiproliferative activity, K562 and L1210 cells): 6 fold
COc1cc(C(=O)c2sc3cc(C)ccc3c2NC(=O)CBr)cc(OC)c1OC [Compound 3w, 2-Bromo-N-[6-methyl-2-(3,4,5-trimethoxybenzoyl)-1-benzothien-3-yl]acetamide]	500 ± 80 nM	
COc1cc(C(=O)c2oc3c(OC)cccc3c2NC(=O)CBr)cc(OC)c1OC [Compound 3o, 2-Bromo-N-[7-methoxy-2-(3,4,5-trimethoxybenzoyl)-1-benzofuran-3-yl]acetamide]	> 100000 nM	
COc1cc(C(=O)c2sc3ccccc3c2NC(=O)CO[N+](=O)[O-])cc(OC)c1OC [Compound 4b, 2-Oxo-2-{[2-(3,4,5-trimethoxybenzoyl)-1-benzothien-3-yl]amino}ethyl nitrate]	550 ± 50 nM	
COc1cc(C(=O)c2oc3ccccc3c2NC(=O)CO[N+](=O)[O-])cc(OC)c1OC [Compound 4a, 2-Oxo-2-{[2-(3,4,5-trimethoxybenzoyl)-1-benzofuran-3-yl]amino}ethyl nitrate]	31400 ± 1000 nM	
COc1ccc2oc(C(=O)c3cc(OC)c(OC)c(OC)c3)c(NC(=O)CI)c2c1 [Compound 3h, 2-Iodo-N-[5-methoxy-2-(3,4,5-trimethoxybenzoyl)-1-benzofuran-3-yl]acetamide]	49200 ± 1800 nM	IC50 [2]: 520 ± 30 nM
COc1ccc2oc(C(=O)c3cc(OC)c(OC)c(OC)c3)c(NC(=O)CBr)c2c1 [Compound 3g, 2-Bromo-N-[5-methoxy-2-(3,4,5-trimethoxybenzoyl)-1-benzofuran-3-yl]acetamide]	53400 ± 2600 nM	
COc1cc(C(=O)c2sc3c(C)cccc3c2NC(=O)CBr)cc(OC)c1OC [Compound 3aa, 2-Bromo-N-[7-methyl-2-(3,4,5-trimethoxybenzoyl)-1-benzothien-3-yl]acetamide]	490 ± 80 nM	
COc1cc(C(=O)c2sc3ccccc3c2NC(=O)CBr)cc(OC)c1OC [Compound 3s, 2-Bromo-N-[2-(3,4,5-trimethoxybenzoyl)-1-benzothien-3-yl]acetamide]	610 ± 40 nM	IC50 [2]: 500 ± 10 nM
COc1cc(C(=O)c2oc3ccccc3c2NC(=O)CBr)cc(OC)c1OC [Compound 3c, 2-Bromo-N-[2-(3,4,5-trimethoxybenzoyl)-1-benzofuran-3-yl]acetamide]	12800 ± 510 nM	IC50 [2]: 4560 ± 640 nM
COc1cc(C(=O)c2oc3c(OC)cccc3c2NC(C)=O)cc(OC)c1OC [Compound 3m, N-[7-Methoxy-2-(3,4,5-trimethoxybenzoyl)-1-benzofuran-3-yl]acetamide]	48100 ± 2600 nM	
C=C(Br)C(=O)Nc1c(C(=O)c2cc(OC)c(OC)c(OC)c2)sc2cc(C)ccc12 [Compound 5f, 2-Bromo-N-[6-methyl-2-(3,4,5-trimethoxybenzoyl)-1-benzothien-3-yl]acrylamide]	940 ± 60 nM	IC50 [2]: 59 nM
COc1cc(C(=O)c2sc3cc(C)ccc3c2NC(=O)CO[N+](=O)[O-])cc(OC)c1OC [Compound 4c, 2-{[6-Methyl-2-(3,4,5-trimethoxybenzoyl)-1-benzothien-3-yl]amino}-2-oxoethyl nitrate]	30 ± 20 nM	fold increase in potency relative to 4b ([1]; against K562 cells): 20 fold; IC50 [2]: 280 ± 30 nM
C=C(Br)C(=O)Nc1c(C(=O)c2cc(OC)c(OC)c(OC)c2)oc2cc(OC)ccc12 [Compound 5c, 2-Bromo-N-[6-methoxy-2-(3,4,5-trimethoxybenzoyl)-1-benzofuran-3-yl]acrylamide]	25900 ± 2300 nM	
COc1ccc2oc(C(=O)c3cc(OC)c(OC)c(OC)c3)c(NC(C)=O)c2c1 [Compound 3e, N-[5-Methoxy-2-(3,4,5-trimethoxybenzoyl)-1-benzofuran-3-yl]acetamide]	58100 ± 1300 nM	
COc1cc(C(=O)c2sc3ccccc3c2NC(=O)CCl)cc(OC)c1OC [Compound 3r, 2-Chloro-N-[2-(3,4,5-trimethoxybenzoyl)-1-benzothien-3-yl]acetamide]	600 ± 20 nM	
COc1ccc2oc(C(=O)c3cc(OC)c(OC)c(OC)c3)c(NC(=O)CCl)c2c1 [Compound 3f, 2-Chloro-N-[5-methoxy-2-(3,4,5-trimethoxy-benzoyl)-1-benzofuran-3-yl]acetamide]	60900 ± 2400 nM	
COc1cc(C(=O)c2oc3c(OC)cccc3c2NC(=O)CCl)cc(OC)c1OC [Compound 3n, 2-Chloro-N-[7-methoxy-2-(3,4,5-trimethoxybenzoyl)-1-benzofuran-3-yl]acetamide]	82700 ± 5600 nM	
COc1cc(C(=O)c2sc3cc(C)ccc3c2NC(C)=O)cc(OC)c1OC [Compound 3u, N-[6-Methyl-2-(3,4,5-trimethoxybenzoyl)-1-benzothien-3-yl]acetamide]	700 ± 10 nM	
C=C(Br)C(=O)Nc1c(C(=O)c2cc(OC)c(OC)c(OC)c2)oc2ccccc12 [Compound 5a, 2-Bromo-N-[2-(3,4,5-trimethoxybenzoyl)-1-benzofuran-3-yl]acrylamide]	5100 ± 70 nM	IC50 [2]: 530 nM; fold more active than amino counterpart 2a ([2]; against L1210 cells): 60 fold
COc1cc(C(=O)c2sc3c(C)cccc3c2NC(=O)CO[N+](=O)[O-])cc(OC)c1OC [Compound 4d, 2-{[7-Methyl-2-(3,4,5-trimethoxybenzoyl)-1-benzothien-3-yl]amino}-2-oxoethyl nitrate]	50 ± 10 nM	fold more potent than 4c ([2]; against L1210 cells): about 5 fold
C=C(Br)C(=O)Nc1c(C(=O)c2cc(OC)c(OC)c(OC)c2)oc2ccc(OC)cc12 [Compound 5b, 2-Bromo-N-[5-methoxy-2-(3,4,5-trimethoxybenzoyl)-1-benzofuran-3-yl]acrylamide]	> 100000 nM	
COc1cc(C(=O)c2sc3ccccc3c2NC(C)=O)cc(OC)c1OC [Compound 3q, N-[2-(3,4,5-Trimethoxybenzoyl)-1-benzothien-3-yl] acetamide]	630 ± 40 nM	
COc1cc(C(=O)c2sc3c(C)cccc3c2NC(=O)CI)cc(OC)c1OC [Compound 3ab, 2-Iodo-N-[7-methyl-2-(3,4,5-trimethoxybenzoyl)-1-benzothien-3-yl]acetamide]	550 ± 10 nM	
C=C(Br)C(=O)Nc1c(C(=O)c2cc(OC)c(OC)c(OC)c2)sc2c(C)cccc12 [Compound 5g, 2-Bromo-N-[7-methyl-2-(3,4,5-trimethoxybenzoyl)-1-benzothien-3-yl]acrylamide]	490 ± 30 nM	
COc1cc(C(=O)c2sc3cc(C)ccc3c2NC(=O)CCl)cc(OC)c1OC [Compound 3v, 2-Chloro-N-[6-methyl-2-(3,4,5-trimethoxybenzoyl)-1-benzothien-3-yl]acetamide]	80 nM	
C=C(Br)C(=O)Nc1c(C(=O)c2cc(OC)c(OC)c(OC)c2)sc2ccccc12 [Compound 5e, 2-Bromo-N-[2-(3,4,5-trimethoxybenzoyl)-1-benzothien-3-yl]acrylamide]	580 ± 30 nM	
COc1cc(C(=O)c2oc3ccccc3c2NC(C)=O)cc(OC)c1OC [Compound 3a, N-[2-(3,4,5-Trimethoxybenzoyl)-1-benzofuran-3-yl]acetamide]	> 100000 nM	
COc1cc(C(=O)c2oc3ccccc3c2NC(=O)CCl)cc(OC)c1OC [Compound 3b, 2-Chloro-N-[2-(3,4,5-trimethoxybenzoyl)-1-benzofuran-3-yl]acetamide]	45800 ± 1500 nM	
